From ChEMBL document CHEMBL4229349, “Challenging clinically unresponsive medullary thyroid cancer: Discovery and pharmacological activity of novel RET inhibitors” (Eur J Med Chem, 2018)

Tests used:
[1] = Metabolic stability in human liver microsomes assessed as parent compound remaining at 1 uM after 15 mins in presence of NADPH by HPLC-MS/MS analysis; type: ADME, microsome; conditions: read-out: Stability
Method in brief: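 The compound was incubated at 1 µM with human liver microsomes for 15 min, and the percentage of parent compound remaining was measured.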

[2] = Metabolic stability in human plasma assessed as parent compound remaining at 1 uM after 1 hr by HPLC-MS/MS analysis; type: ADME, cell-free; conditions: read-out: Stability
Method in brief: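 The compound was incubated in human plasma for 1 h, and stability was expressed as the percentage of parent compound remaining.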

remaining at […], 1 µM [1]: 40%
remaining at 1 h, 1 µM [2]: 85%
SMILES: Clc1ccc(SCc2n[nH]c(-c3ccc(Cl)cc3)n2)cc1
